In the RNAGym collection of RNA variant scans (doi:10.1126/science.aae0568):
Fewer inactive variants are shown than the library holds.

B1: tRNA (parent)
chain: GUUCCGUUGGCGUAAUGGUAACGCGUCUCCCUCCUAAGGAGAAGACUGCGGGUUCGAGUCCCGUACGGAACG

Variants of: B1
Assay: yeast fitness relative to wild type (ratio to wild type); higher = fitter; tRNA-Arg(CCU), competitive growth, 37 C, YPD
Outline: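 Changes in genotype frequencies gave Darwinian fitness relative to wild type. Frequencies were read by 100-nucleotide paired-end sequencing of gene amplicons before and after pooled Saccharomyces cerevisiae strains, carrying tRNA-Arg(CCU) gene variants at the native locus, were competed in YPD at 37°C for 24 hours in six replicates. A genotype was kept only with ≥ 100 starting reads, and estimates < 0.5 were set to 0.5.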

Row | Variant | yeast fitness
1 | G9A G18A A21C C29U G58C C66G | ≤ 0.5
2 | G9C A21G U64A | ≤ 0.5
3 | G9C A36U A40U G44A G63A | ≤ 0.5
4 | G9C A20U C27G A42C C49U A65C | ≤ 0.5
5 | G9C A14C A69U | ≤ 0.5
6 | G9C A14C A15U G23A C34A G52C G63C | 0.585
7 | G9C A14U A21C C61A | 0.81
8 | G9C A21G G44C U47C A70U | ≤ 0.5
9 | G9A G23A G25C U28C A57U A70U | ≤ 0.5
10 | G9A G51A C60U G67A | 0.588
11 | G9A G12C A65G G67C A69G | ≤ 0.5
12 | G9A C55G A69C | 0.611
13 | G9A C27G A40G G52A | ≤ 0.5
14 | G9A C22G A36U | 0.666
15 | G9C C27U U47C C55U C62G A69U | ≤ 0.5
16 | G9A G12C G17A C22G C30U C34G C49U U59G | ≤ 0.5
17 | G9C C30G A37U U47A | ≤ 0.5
18 | G9A C61U | 0.949
19 | G9A C22U C30G C61U | ≤ 0.5
20 | G9C C22U U26C G58C G68U | ≤ 0.5
21 | G9A G10A C55A A65U G67C | 0.506
22 | G9C C27G C46G A65G | ≤ 0.5
23 | G9A C55G G56C | ≤ 0.5
24 | G9A G10A C24A G44A | ≤ 0.5

Row | Variant | yeast fitness
25 | G9A C34G G38C | ≤ 0.5
26 | G9A G17A C22G A40G G41C | ≤ 0.5
27 | G9C C24A C34A C46G | ≤ 0.5
28 | G9A C31A U47C G67A | ≤ 0.5
29 | G9A G52A | 0.687
30 | G9A C22A C33G U35A C55U | ≤ 0.5
31 | G9A G51C G52C | ≤ 0.5
32 | G9C C22G C33G G63C | ≤ 0.5
33 | G9C A14C A15U G23A C34A G52C | ≤ 0.5
34 | G9A C34G U47C | ≤ 0.5
35 | G9A C30G C31G A43G A65G | ≤ 0.5
36 | G9C C11A U47G A69C | 0.601
37 | G9C C24A A45G C46G | 0.597
38 | G9A C27U G41C | 0.618
39 | G9A G44A C46U A69C | 0.787
40 | G9C C27U G58C | 0.639
41 | G9C C27U U47G G50A | ≤ 0.5
42 | G9A C29U A65U | ≤ 0.5
43 | G9C A15G C30U C46A U54A A57G | ≤ 0.5
44 | G9C A21G C34G | ≤ 0.5
45 | G9C A15G C27A C31G G50A | 0.642
46 | G9C A15G C24A C49U | ≤ 0.5
47 | G9A G39C A42C C49A | ≤ 0.5
48 | G9A C46A | 0.91

Row | Variant | yeast fitness
49 | G9C C46G | 0.735
50 | G9C C29U A70C | ≤ 0.5
51 | G9A U19C C22A | 0.606
52 | G9A G51C | 0.539
53 | G9A C22G A45G | 0.588
54 | G9A C29A G56C | ≤ 0.5
55 | G9A C30U A57G | ≤ 0.5
56 | G9C A15G G58C | 0.564
57 | G9A C31U C60U A65G | ≤ 0.5
58 | G9C C61A | 0.531
59 | G9C A14U G48C U64G | ≤ 0.5
60 | G9A C29U U32A A43U | 0.604
61 | G9A C29U U59A | 0.561
62 | G9C A15G C49A | 0.601
63 | G9C A21G A57C | ≤ 0.5
64 | G9C A40U A70U | ≤ 0.5
65 | G9A U28C A36G | 0.683
66 | G9C C27A C33A G63A A70G | ≤ 0.5
67 | G9A U16A A42C U53C C62A | ≤ 0.5
68 | G9C A40G A42G A57U C62G C66U | 0.565
69 | G9A G56A A70C | 1.03
70 | G9A C24U A40U G68C | ≤ 0.5
71 | G9A C24U U32G | ≤ 0.5
72 | G9A G10A U28A G39A G48A C61G C66G | ≤ 0.5

Row | Variant | yeast fitness
73 | G9A U26G C30A | 0.636
74 | G9A U16C A20C C61U | ≤ 0.5
75 | G9A C24G C34G C55A A65G | ≤ 0.5
76 | G9A C30U G44A | 0.615
77 | G9C C62A | 0.576
78 | G9C C62G | 0.608
79 | G9A C31A G41C C55U | ≤ 0.5
80 | G9C G10A G12C G25C G52C | ≤ 0.5
81 | G9C A15U U16C A36U | ≤ 0.5
82 | G9A G50C | 0.947
83 | G9C A14G U16G G23A C33A G44A | ≤ 0.5
84 | G9A G25A A43G A65U | ≤ 0.5
85 | G9A U26A | 0.837
86 | G9A U19G U59C C62G A65U | ≤ 0.5
87 | G9A C29U U59G A65C | ≤ 0.5
88 | G9A G17C A43U | ≤ 0.5
89 | G9C C27G G44A A57G | 0.691
90 | G9A C29G G63A | 0.525
91 | G9A C34A G58A | 0.667
92 | G9A G44U | 0.766
93 | G9A G38C G41C A45G | ≤ 0.5
94 | G9A U13A C24A A45C | ≤ 0.5
95 | G9A C27A | 0.955
96 | G9A U16A C30G A57C | ≤ 0.5

Row | Variant | yeast fitness
97 | G9C C22A C34A A70G | ≤ 0.5
98 | G9A C27G C34A C46G C55A | 0.508
99 | G9A C31G | 0.819
100 | G9A C22G U28A C31G C55A G68C | ≤ 0.5
101 | G9C C29U C49A C61U | ≤ 0.5
102 | G9A G56A | 1
103 | G9A C27A A42C C49G G51C A65C | ≤ 0.5
104 | G9A C22A C60A | 0.705
105 | G9A C24G G39C G56C | ≤ 0.5
106 | G9A G10A C31G G52A A65C | ≤ 0.5
107 | G9A C24G C34G A45C A65G | ≤ 0.5
108 | G9C C24U G48C G51A | ≤ 0.5
109 | G9C C24U U26G C62G A70U | ≤ 0.5
110 | G9C A45C A65C | ≤ 0.5
111 | G9A G12C C31A C33G A43C A69U A70C | ≤ 0.5
112 | G9C C24U U26G A42U G52U | ≤ 0.5
113 | G9A U16C A21G A42G | ≤ 0.5
114 | G9A G39A A45G G50A | ≤ 0.5
115 | G9C A15C C34G C66A A69C | ≤ 0.5
116 | G9A C31A U47A | ≤ 0.5
117 | G9C C24G C49U A65C | ≤ 0.5
118 | G9A C24G A37C A70U | ≤ 0.5
119 | G9C C46U G63A | 0.69
120 | G9A C27G C34U | ≤ 0.5

Row | Variant | yeast fitness
121 | G9C C11A A40C A70U | 0.704
122 | G9A C24G C34G | 0.633
123 | G9C A65C | 0.67
124 | G9C A40U G41A | ≤ 0.5
125 | G9C A15C U16C C34G C66A A69C | ≤ 0.5
126 | G9A C30A A65C | 0.664
127 | G9A G44C C66U | 0.552
128 | G9C A14C U19G A42U | ≤ 0.5
129 | G9C A20G U35C A36G | ≤ 0.5
130 | G9A C24G A40C | ≤ 0.5
131 | G9A C27G U35A | ≤ 0.5
132 | G9C A43G | 0.706
133 | G9C A20C | 0.626
134 | G9C C24G C27U U47G U53A | ≤ 0.5
135 | G9C A42C C49G U53A | ≤ 0.5
136 | G9C C55G C66A | ≤ 0.5
137 | G9A C33U U47C | ≤ 0.5
138 | G9A C11U C61A | 0.56
139 | G9A G25C | 0.931
140 | G9C C33U | 0.536
141 | G9A U53G | 0.661
142 | G9A C29A A37G | 0.513
143 | G9A G50A G67A | 0.652
144 | G9A C34U C46A C62U | 0.546

Row | Variant | yeast fitness
145 | G9A C11U C66U | 0.779
146 | G9C C22G G50A | ≤ 0.5
147 | G9A C34U G67A | ≤ 0.5
148 | G9C A14U G51A U64G | 0.608
149 | G9C A15G U16C C29A U47C | 0.69
150 | G9A C27G C31U C46G G51C G52A | ≤ 0.5
151 | G9C C11U G18C C31A A57G | ≤ 0.5
152 | G9A G12C A14C | 0.535
153 | G9A U13C U19C C34U | 0.549
154 | G9C A21G A42G | ≤ 0.5
155 | G9C C27U A36G A42U | 0.76
156 | G9C A20C U47C C66A | 0.543
157 | G9C A14G G44A U53C A70U | ≤ 0.5
158 | G9C G10C A36U | ≤ 0.5
159 | G9A G39A A45G G50A G63U A69U | ≤ 0.5
160 | G9A C46A C55U | 0.543
161 | G9A C30U C33A A36U A43U U54C G56A | 0.626
162 | G9C C30G A57U C60G | 0.533
163 | G9C C29A | 0.601
164 | G9A U54C | 0.841
165 | G9A C27G C31U C46G G51C A70U | ≤ 0.5
166 | G9C C27U C34G C60A | ≤ 0.5
167 | G9A G12U A14U U53A U54C | ≤ 0.5
